Several values for one entry are separate records, joined by “and”; a condition that tells them apart may be missing. Identical values can stand only once.
Key:
[1] = Distribution coefficient, log D of the compound at pH 7.4; type: physicochemical; conditions: octanol/water
[2] = Solubility of the compound at pH 2; type: physicochemical; conditions: buffer
[3] = Solubility of the compound at pH 6.5; type: physicochemical; conditions: buffer
[4] = Dissociation constant, pKa of the compound; type: physicochemical
Liver microsomes = assay: Intrinsic clearance in human liver microsomes assessed per mg of protein by liquid chromatography-mass spectrometry; type: ADME, Microsome
Method in brief: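 Compound is incubated with human liver microsomes and NADPH, and parent loss is followed by LC-MS. Concentration versus time is fitted to exponential decay to give the first-order depletion rate constant. In vitro CLint and predicted hepatic extraction ratio are calculated from that constant.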

Leishmania donovani = assay: Antiprotozoal activity against Leishmania donovani MHOM/ET/67/L82 amastigotes; type: functional, organism-based
[5] = Cytotoxicity against rat L6 cells; type: cell-based
Plasmodium falciparum = assay: Antiplasmodial activity against Plasmodium falciparum 3D7 erythrocytic stage; type: functional, organism-based
Trypanothione reductase [6] = target: T1, Trypanothione reductase (Trypanosoma cruzi, UniProt P28593); assay: Inhibition of Trypanosoma cruzi X10/1 trypanothione reductase assessed as inhibition of thionitrobenzoate formation by microplate reader analysis
T1 sequence (P28593 whole entry): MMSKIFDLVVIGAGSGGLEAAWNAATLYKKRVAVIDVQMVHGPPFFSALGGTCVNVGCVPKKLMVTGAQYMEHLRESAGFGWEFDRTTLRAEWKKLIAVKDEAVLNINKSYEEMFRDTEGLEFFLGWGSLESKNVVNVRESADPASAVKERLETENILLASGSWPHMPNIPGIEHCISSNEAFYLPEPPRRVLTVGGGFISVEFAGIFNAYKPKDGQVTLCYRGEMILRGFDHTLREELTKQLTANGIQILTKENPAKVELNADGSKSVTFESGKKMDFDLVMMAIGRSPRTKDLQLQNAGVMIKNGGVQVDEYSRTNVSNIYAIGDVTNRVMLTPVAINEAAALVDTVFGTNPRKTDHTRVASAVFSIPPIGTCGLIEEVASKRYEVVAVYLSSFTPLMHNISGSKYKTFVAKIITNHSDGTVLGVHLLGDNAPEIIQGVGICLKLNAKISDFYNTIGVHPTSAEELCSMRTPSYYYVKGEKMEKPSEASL
Method in brief: (§1)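 Recombinant T. cruzi TR (Silvio X10/1) coupled to DTNB-driven trypanothione regeneration. Enzyme (20 mU/ml), 12 μM T[S]2 and 200 μM DTNB in pH 7.5 HEPES/EDTA/BSA/Tween 20 buffer are preincubated ≥15 min at room temperature with compound. The reaction is started with 300 μM NADPH. Final conditions are 6 μM T[S]2, 100 μM DTNB and 150 μM NADPH. TNB absorbance at 410 nm is read for 12.5 min. Titrations are run in triplicate.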

[7] = tested on: Trypanosoma brucei rhodesiense; assay: Antitrypanosomal activity against Trypanosoma brucei rhodesiense STIB900 bloodstream forms; type: functional, organism-based
Trypanosoma cruzi = assay: Antiprotozoal activity against Trypanosoma cruzi Tulahuen C2C4 amastigotes; type: functional, organism-based
Trypanothione reductase [8] = target: T1, Trypanothione reductase; assay: Inhibition of Trypanosoma cruzi trypanothione reductase assessed as inhibition of thionitrobenzoate formation by microplate reader analysis; method in brief: as §1
[9] = target: Glutathione reductase (Homo sapiens); assay: Inhibition of human glutathione reductase
[10] = Cytotoxicity against human HT-29 cells; type: cell-based

SMILES	IC50 (Leishmania donovani) [µM]	CC50 [5] [µM]	IC50 (Plasmodium falciparum) [µM]	IC50 (Trypanothione reductase [6]) [µM]	IC50 [7] [nM]	IC50 (Trypanosoma cruzi) [µM]	other results
CCc1ccc2c(C)nc(NC3=NC(C)(C)C=C(C)N3)nc2c1							logD [1]: 0.7; solubility [2]: > 100 µM; solubility [3]: > 100 µM; pKa [4]: 2.4; CL (Liver microsomes): 0.09 mL/min/mg
CN1C2CCC1CC(=NOC(c1ccccc1)c1ccc(Cl)cc1)C2 (configuration not stated)	> 30	35	8	33	3000	0.1	logD [1]: 2.9; solubility [2]: > 100 µM; solubility [3]: > 100 µM; pKa [4]: 8.34; CL (Liver microsomes): 0.031 mL/min/mg
CSc1nncc(-c2ccccc2)n1				> 100			
S=C(Nc1ccccc1)NC1CCN(Cc2ccccc2)CC1							IC50 (Trypanothione reductase [8]): 33 µM
S=C(Nc1cccnc1)NC1CCN(Cc2ccccc2)CC1	> 30	90	8.6	2	15000	> 30	IC50 (Trypanothione reductase [8]): 1 µM and 3 µM
CN1/C(=C/C=C2\C=Nc3ccccc32)C=Cc2ccccc21	3	14	0.2	23	100	6	
CCCNC(=S)NC1CCN(Cc2ccccc2)CC1							IC50 (Trypanothione reductase [8]): > 100 µM
O=C(Nc1cccnc1)NC1CCN(Cc2ccccc2)CC1							IC50 (Trypanothione reductase [8]): > 100 µM
CCN1CCC(NC(=S)Nc2cccnc2)CC1							IC50 (Trypanothione reductase [8]): > 100 µM
CSc1nncc(-c2cnc(SC)c3c2CCCC3)n1				> 100			
CCc1ccc2c(C)nc(NC3=NC(C)(C)CC(C)=N3)nc2c1				32			logD [1]: 3.6; solubility [2]: > 100 µM; solubility [3]: > 100 µM; pKa [4]: 2; CL (Liver microsomes): 0.09 mL/min/mg
CCOc1ccc2c(C)nc(NC3=NC(C)(C)CC(C)=N3)nc2c1				28			
Cc1cc(C)c2nc(Nc3nc(C)c(C)c(O)n3)nc(C)c2c1				> 100			
Cc1cc(C)c2c(C)nc(Nc3nc(C)cc(C)n3)nc2c1	32	11	4	> 100	27000	8	
Cc1ccc2nc(Nc3nc(C)cc(C)n3)nc(C)c2c1				> 100			
Cc1cc(C)c2nc(NC(=N)N)nc(C)c2c1				> 100			
N=c1n(CCOc2ccccc2)c2ccccc2n1CCN1CCCCC1	> 30		2	9	600	19	IC50 [9]: > 100 µM; CC50 [10]: 42 µM
CC1=CC(C)(C)N=C(Nc2nc(C)c3cc(C)cc(C)c3n2)N1	14	10	2	17	1000	6	
COc1nncc(-c2cnnc(SC)n2)n1	8	30	0.2	27	5000	15	
Cc1nc(NC(=N)N)nc2ccccc12	> 64	> 64	42	> 100	39000	38	
Nc1nc(N)nc(Nc2ccc([As]3SCC(CO)S3)cc2)n1 (configuration not stated) [MELARSOPROL]					17		
